In paper PMC3929337 (Biochemistry, 2014):

Legend:
[1] = test system: Notch 1 receptor (NΔE) proteolysis, NICD; test: Cell-based Notch proteolytic processing assay; design: species or system human; details: H4-APP751/NΔE cells, 24 h; lowest concentration tested
Outline: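 H4 human neuroglioma cells stably overexpressing human APP751 were transfected with Myc-tagged NΔE Notch and treated for a further 24 h with serially diluted test compound, DMSO vehicle, or a dipeptidic γ-secretase inhibitor as positive control. Concentrations ranged up to 30 μM. Cells were harvested 48 h post-transfection. Lysates were Western blotted with anti-Myc for NΔE/NICD, an APP C-terminal antibody for holo-APP, C99 and C83, and anti-β-actin as loading control.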

[2] = test system: Aβ peptide variants in PS1 mutant-expressing cell lines; details: cited from earlier work

C[C@H](NC(=O)Cc1cc(F)cc(F)c1)C(=O)NC(C(=O)OC(C)(C)C)c1ccccc1 (stereo partly drawn) [DAPT, N-[N-(3,5-difluorophenacetyl)-L-alanyl]-S-phenylglycine tert-butyl ester]
concentration at which inhibition of NICD occurred [1]: ≤ 300 nM

COc1cc(/C=C2\CCCN([C@@H](C)c3ccc(F)cc3)C2=O)ccc1-n1cnc(C)c1 [Eisai]
effects on Aβ38 and Aβ42 in PS1 mutant cell lines [2]: behaved like the “TorreyPines” compound

CC(C)CC[C@H](c1ccc(Cl)cc1)N1CC[C@@H](CC(=O)O)C[C@H]1c1ccc(C(F)(F)F)cc1 [GSM-1]
effect on Aβ peptide variants, G384A PS1 mutant ([2]; G384A PS1 mutant): effectively lowered Aβ42, Aβ40, and Aβ37 | effect on Aβ38 levels, PS1 mutants L166P and N135S ([2]; PS1 mutants L166P and N135S): increases in Aβ38 levels | inhibition of Aβ42, PS1 mutants L166P and N135S ([2]; PS1 mutants L166P and N135S): resistant
